The nature of test [1]: Antiplatelet activity in pig platelet assessed as inhibition of ADP-induced aggregation measured for 5 mins by aggregometry (reference value: 50.16 +/- 3.65%). It counts as functional, cell-based. The following applies: Sus scrofa.
Test [2] is described as follows: Antiplatelet activity in pig platelet assessed as inhibition of platelet activating factor-induced aggregation measured for 5 mins by aggregometry (reference value: 52.30 +/- 1.78%). As to conditions: Sus scrofa. In kind it is functional, cell-based.
Test [3] in a line: Antiplatelet activity in pig platelet assessed as inhibition of arachidonic acid-induced aggregation measured for 5 mins by aggregometry (reference value: 49.62 +/- 2.90%). It counts as functional, cell-based. As to conditions: Sus scrofa.
For test [4], the system named is Rattus norvegicus. The experiment in a line: Antithrombotic activity in pentobarbital sodium anesthetized Wistar rat assessed as decrease in thrombus weight at 10 nmol/kg, po (reference value: 28.21=/-1.11 mg). It counts as functional. The gist of the method:
(§1)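 Male Wistar rats (250–300 g) received test agents orally, dissolved in NS and kept on ice; NS served as the vehicle control. After 30 min, rats were anaesthetised with pentobarbital sodium (80.0 mg/kg, i.p.). The right carotid artery and left jugular vein were exposed and joined through a polyethylene tube holding a weighed 6 cm thread. Wet thrombus weight is reported as mean ± SD in mg.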

A short description of test [5]: Antiplatelet activity in pig platelet assessed as inhibition of ADP-induced aggregation at 1.7 mM measured for 5 mins by aggregometry. It counts as functional, Sus scrofa. Also noted: scale not given: the % may be the effect or the level left.
The nature of test [6]: Antiplatelet activity in pig platelet assessed as inhibition of platelet activating factor-induced aggregation at 1.7 mM measured for 5 mins by aggregometry. Also noted: scale not given: the % may be the effect or the level left. It counts as functional, Sus scrofa.
Test [7] in a line: Antiplatelet activity in pig platelet assessed as inhibition of arachidonic acid-induced aggregation at 1.7 mM measured for 5 mins by aggregometry. It counts as functional, Sus scrofa. Also noted: scale not given: the % may be the effect or the level left.
The subject of test [8] is Rattus norvegicus. In words: Antithrombotic activity in pentobarbital sodium anesthetized Wistar rat assessed as thrombus weight at 160 umol/kg, po (reference value: 28.21=/-1.11 mg). It counts as functional. In short, it runs like this:
as §1

Test [9] deals with Rattus norvegicus. The experiment in a line: Antithrombotic activity in pentobarbital sodium anesthetized Wistar rat assessed as decrease in thrombus weight at 100 nmol/kg, po (reference value: 28.21=/-1.11 mg). It counts as functional. In short, it runs like this:
as §1

Test [10] deals with Rattus norvegicus. In words: Antithrombotic activity in pentobarbital sodium anesthetized Wistar rat assessed as decrease in thrombus weight at 1 nmol/kg, po. It counts as functional. The gist of the method:
as §1

Test [11] relates to Rattus norvegicus. In words: Antithrombotic activity in pentobarbital sodium anesthetized Wistar rat assessed as decrease in thrombus weight at 0.1 nmol/kg, po. It counts as functional. The gist of the method:
as §1

Test [12] concerns Rattus norvegicus. The experiment in a line: Antithrombotic activity in po dosed Wistar rat assessed as decrease in thrombus weight. In kind it is functional, organism-based. The gist of the method:
as §1

This is an account of results in ChEMBL document CHEMBL1811858, “A class of oral N-[(1S,3S)-1-methyl-1,2,3,4-tetrahydro-β-carboline-3-carbonyl]- N'-(amino-acid-acyl)hydrazine: discovery, synthesis, in vitro anti-platelet aggregation/in vivo anti-thrombotic evaluation and 3D QSAR analysis” (Eur J Med Chem, 2011).

The term IC50 denotes the concentration at which inhibition is half-maximal. For the compound `C[C@H](N)C(=O)NNC(=O)[C@@H]1Cc2c([nH]c3ccccc23)[C@H](C)N1`, the IC50 worked out at 118 µM in [1], 162 µM in test [2] and 20 µM in test [3]. Also, in test [4], the Activity is listed as 20.06 mg.
`C[C@@H]1N[C@H](C(=O)NNC(=O)[C@@H](N)Cc2ccccc2)Cc2c1[nH]c1ccccc21`: the IC50 in test [1] amounted to 307 µM; in [2] it was 109 µM; in test [3], 7.1 µM. Also, the Activity in test [4] is given as 21 mg.
For the compound `C[C@@H]1N[C@H](C(=O)NNC(=O)[C@@H](N)CCC(N)=O)Cc2c1[nH]c1ccccc21`, the IC50 came out at 598 µM in test [1], 267 µM in test [2] and 18.5 µM in [3]. Also, the Activity in test [4] is 21.01 mg.
`C[C@@H]1N[C@H](C(=O)NNC(=O)[C@@H](N)CC(=O)OCc2ccccc2)Cc2c1[nH]c1ccccc21`: the IC50 turned out to be 117 µM in test [1], 196 µM in test [2] and 5.2 µM in test [3]. The Activity in test [4] is reported as 19.65 mg.
With `C[C@@H]1N[C@H](C(=O)NNC(=O)CN)Cc2c1[nH]c1ccccc21`, the IC50 stood at 722 µM in test [1], 348 µM in test [2] and 20.7 µM in [3]. Further, the Activity in test [4] was found to be 23.74 mg.
For `C[C@@H]1N[C@H](C(=O)NNC(=O)[C@@H](N)CCCCN)Cc2c1[nH]c1ccccc21`, in that order: 321 µM, 106 µM, 3.4 µM and 18.97 mg.
The matching figures for `CC(C)[C@H](N)C(=O)NNC(=O)[C@@H]1Cc2c([nH]c3ccccc23)[C@H](C)N1`: 156 µM, 50 µM, 3.7 µM and 24.01 mg.
The matching figures for `CSCC[C@H](N)C(=O)NNC(=O)[C@@H]1Cc2c([nH]c3ccccc23)[C@H](C)N1`: 417 µM, 52.9 µM, 21.7 µM and 18.55 mg.
On to `C[C@@H]1N[C@H](C(=O)NNC(=O)[C@@H]2CCCN2)Cc2c1[nH]c1ccccc21`, for which the half-inhibitory concentration (IC50) in [1] was 166 µM; in [2] it was 134 µM; in test [3] it was 20.6 µM. For the same compound, the Activity in [4] is reported as 20.39 mg.
Regarding `CC(=O)Oc1ccccc1C(=O)O` [ASPIRIN], the Activity in test [5] was 31.14%; in test [6], 33.22%; in [7] it was 34.5%; in test [8] it was 18.24 mg.
Regarding `C[C@@H]1N[C@H](C(=O)NNC(=O)[C@@H](N)CO)Cc2c1[nH]c1ccccc21`, the IC50 in [1] turned out to be 276 µM; in [2], 119 µM; in test [3], 19.9 µM. The Activity in test [4] was 19.04 mg.
With `C[C@@H]1N[C@H](C(=O)NN)Cc2c1[nH]c1ccccc21`, the concentration for half-maximal inhibition (IC50) was found to be 611 µM in test [1], 111 µM in test [2] and 21.5 µM in [3]. Further, the Activity in test [9] is recorded as 21.23 mg.
Turning to `C[C@@H]1N[C@H](C(=O)NNC(=O)[C@@H](N)Cc2ccc(O)cc2)Cc2c1[nH]c1ccccc21`, the 50% inhibitory concentration (IC50) worked out at 152 µM in test [1], 12.7 µM in test [2] and 13 µM in [3]. The Activity in [4] is recorded as 20.24 mg.
For `CC[C@H](C)[C@H](N)C(=O)NNC(=O)[C@@H]1Cc2c([nH]c3ccccc23)[C@H](C)N1`, in that order: 51.1 µM, 1.4 µM, 2.4 µM and 20.62 mg.
For `C[C@@H]1N[C@H](C(=O)NNC(=O)[C@@H](N)Cc2cnc[nH]2)Cc2c1[nH]c1ccccc21`, in that order: 94.6 µM, 7.7 µM, 4.8 µM and 19.75 mg.
As for `C[C@@H]1N[C@H](C(=O)NNC(=O)[C@@H](N)CCC(=O)OCc2ccccc2)Cc2c1[nH]c1ccccc21`, the concentration for half-maximal inhibition (IC50) in test [1] stood at 524 µM; in [2], 362 µM; in test [3] it was 6.3 µM. Moreover, the Activity in test [4] is 21.36 mg.
Consider `C[C@@H]1N[C@H](C(=O)NNC(=O)[C@@H](N)CC(N)=O)Cc2c1[nH]c1ccccc21`, for which the IC50 is 609 µM in test [1], 507 µM in [2] and 19.7 µM in test [3]. In test [4], the Activity is given as 20.42 mg.
The matching figures for `CC(C)C[C@H](N)C(=O)NNC(=O)[C@@H]1Cc2c([nH]c3ccccc23)[C@H](C)N1`: 31.6 µM, 1.2 µM, 3.2 µM and 21.06 mg.
As to `C[C@@H]1N[C@H](C(=O)NNC(=O)[C@@H](N)[C@@H](C)O)Cc2c1[nH]c1ccccc21`, the IC50 in test [1] was determined as 531 µM; in test [2], 31.9 µM; in test [3] it was 4.7 µM. The Activity in test [4] is 18.67 mg; in test [10], 22.77 mg; in [11], 27.22 mg; in test [12] it was “Dose-dependent effect”.
With `C[C@@H]1N[C@H](C(=O)NNC(=O)[C@@H](N)Cc2c[nH]c3ccccc23)Cc2c1[nH]c1ccccc21`, the IC50 worked out at 21.7 µM in test [1], 4.3 µM in test [2] and 0.6 µM in [3]. Moreover, the Activity in test [4] was 18.87 mg.
